According to ChEMBL document CHEMBL4513216, “Probing the Open Global Health Chemical Diversity Library for Multistage-Active Starting Points for Next-Generation Antimalarials” (ACS Infect Dis, 2020):

Test: Toxicity liver stage against HepG2, at 10uM
Type: cell-based
Set-up: test concentration 10 uM, cell line HepG2-A16-CD81EGFP
Conditions: human, HepG2-A16-CD81EGFP cells; read-out: INHIBITION
Procedure, shortened: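 Uninfected HepG2-A16-CD81EGFP cells, 3 × 10^3 per well, 1536-well, plated on prespotted compound at 10 μM final, parasite-free screening media added to match infected plates; puromycin 10 μM positive, DMSO 0.5% negative; run in parallel with 48 h PbLuc assay at 37 °C, 5% CO2; viability by CellTiter-Glo luminescence, normalized to controls.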

Structure (SMILES) | cytotoxicity at 10 µM
Cc1cc2cc(Nc3c(C#N)c(=O)n(C)c(=O)n3C)ccc2[nH]1 | 1.11%
CC(C)c1noc([C@@H]2Cc3[nH]cnc3CN2C(=O)Nc2ccccc2)n1 | 0.0515%
O=C1N[C@@H]2CCN(C(=O)N3CCOCC3)[C@@H]2C(=O)N1Cc1ccccc1 | -3.36%
CC(c1ccncc1)N(CCN(C)C)C(=O)Nc1ccc(Cl)c(Cl)c1 (centres undefined) | 7.41%
Cc1nn2cnnc2c(C)c1CCC(=O)Nc1nnc(C2CC2)s1 | -2.89%
CCc1cnc2c(c1Nc1cccc(OC)c1)c(=O)n(C)c(=O)n2C | 12.6%
O=C(CC1CC1)N1CCC2(CC1)C(=O)NCCN2Cc1ccccc1 | -3.33%
O=C(NCc1ccccc1)N1C[C@H]2CCN[C@H]2C1 | -5.54%
O=C1COC2(CCN(C(=O)c3cnccn3)CC2)CN1CC1CC1 | -16%
Cc1nc(N2CCCC2)nc2c1CN(C(=O)c1ccco1)CC2 | 5.29%
CN(C)C(=O)c1nc2c(n1C)CCN(Cc1ccccc1)C2 | 7.83%
Cc1nc([C@H]2C[C@H]3CN(C(=O)c4cc(C)c(C)s4)CC[C@@H]3O2)no1 | 0.732%
Cc1noc([C@H]2COC[C@H]3CN(C(=O)Cc4ccsc4)C[C@H]32)n1 | -3.26%
O=C1COC2(CCN(Cc3ccncc3)CC2)CN1CC1CC1 | -3.84%
Cc1cc2nc(SCC(=O)N3CCOCC3)n(CC(C)C)c(=O)c2[nH]1 | 1.36%
COCC1CC2(CCN(C(=O)c3cccn3C)CC2)CN1C(C)C (centres undefined) | -14.2%
CN1CCN(C(=O)[C@@H]2CCO[C@@H]3CCN(c4ncccn4)C[C@@H]32)CC1 | -4.96%
Cc1cc(C(=O)NCC2COCc3c(C)nnn3C2)no1 (centres undefined) | -7.32%
O=C1CCC(c2nc(C3CCN(C(=O)Cc4cccs4)CC3)no2)N1 (centres undefined) | -2.83%
Cc1ncsc1C(=O)N1CCC(O)(Cn2c(C)cc3ccncc32)CC1 | 9.59%
COc1ccc2c(c1)NC(C1CCN(C(=O)C3CC3)CC1)NS2(=O)=O (centres undefined) | 0.0454%
CCCC(=O)N1CCC(Cc2ccccc2-c2ccccc2)(C(N)=O)C1 (centres undefined) | -23.6%

Structure (SMILES) | cytotoxicity at 10 µM
CC(=O)c1ccc(-c2cc(C(F)(F)F)cc(N(C)C)n2)cc1 | 4.02%
Cc1cc(NC(=O)c2ccc(C)c(F)c2)[nH]n1 | -42.1%
CCc1nsc(N2CCn3c(nnc3-c3ccccc3)C2)n1 | 3.67%
O=C(c1cccnc1N1CCCC1)N1CCOC(c2ccccc2)C1 (centres undefined) | 3.13%
CC(NC(N)=O)C(=O)NCc1ccc(Br)c(F)c1 (centres undefined) | 7.97%
c1csc(-c2noc(C3CCCOC3)n2)c1 (centres undefined) | 7.39%
CCC(C)(CC(=O)OC)NCc1noc(C)n1 (centres undefined) | -4.39%
CCC(C)NC(=O)Nc1cccc(OC)c1 (centres undefined) | 0.554%
O=C(Nc1cnn(Cc2ccc(Cl)cc2)c1)N1CCCC1CO (centres undefined) | -1.13%
Cc1ccccc1C(NC(=O)NCC1(CO)CC1)C1CC1 (centres undefined) | -7.16%
COCC(=O)N1CCN(c2ccc(C(=O)OC)cc2)CC1C (centres undefined) | -14.2%
CCC(CC)NC(=O)c1cncc(Br)c1 | -0.211%
CC(C(=O)NS(=O)(=O)Cc1cc(-c2ccccc2)no1)C1CC1 (centres undefined) | -2.72%
O=C(Nc1ccc(CN2CCOCC2)cc1)c1nccn2ccnc12 | -8.3%
CC(C)=CCS(=O)(=O)Cc1ccn(-c2cccc(F)c2)n1 | 6.37%
CS(=O)(=O)NC1CCN(C(=O)c2ccc(Br)o2)C1 (centres undefined) | -7.03%
COc1cc(Cl)c(C)cc1NC(=O)CCNc1ccc(C#N)cn1 | 0.423%
CCCNC(=O)CC1OCCc2ccsc21 (centres undefined) | -1.5%
COc1cccc(CCC(=O)N2CCN(Cc3noc(C)n3)CC2)c1 | 3.09%
CCC(C)Sc1nncn1-c1ccc(OC)nc1 (centres undefined) | -1.35%
COC(=O)c1cc(OC)c(OC)cc1NCc1c(C)noc1C | 4%
CS(=O)(=O)NCC1CCCN(C(=O)Nc2cccc3ccccc23)C1 (centres undefined) | -139%

Structure (SMILES) | cytotoxicity at 10 µM
Cc1cc(NC(=O)CNC(C)(C)c2ccc3c(c2)OCO3)on1 | 7.51%
CCc1ncc2c(n1)CN(CC(O)COc1ccc(C#N)cc1)CC2 (centres undefined) | -7.65%
CN1CCCN(c2nc(C3CC3)ns2)CC1 | -3.23%
CCC1CN(c2cnn(C)c(=O)c2Br)CCO1 (centres undefined) | -5.09%
O=C(Cc1csc(N2CCNC2=O)n1)NCC1(c2ccccc2)CC1 | -123%
CCOc1ccc(NC2CCN(C)C2=O)cn1 (centres undefined) | -3.7%
CC(C)(CNc1cn[nH]c(=O)c1Cl)c1ccc2c(c1)OCO2 | 6.67%
Cc1nnc(CN(Cc2ccccc2Br)C2CC2)o1 | 5.2%
COc1c(NC(=O)C(C)CCOc2ccccc2)c(C)nn1C (centres undefined) | 8.96%
O=C(CNC(=O)C1CC1)NCC(F)(F)F | -5.82%
Cn1cnc2cc(C(=O)NS(=O)(=O)c3ccccc3Cl)ccc21 | -7.43%
CN(C)C(=O)Cn1ccc2cc(NC(=O)N3CCOCC3)ccc21 | 6.35%
Cc1ccc(CC(=O)N2CCN(C(C)c3ccccc3F)CC2)cn1 (centres undefined) | -9.75%
COc1ccc(-c2nnc(SCC(=O)NCC(C)C)[nH]2)c(OC)c1 | -6.73%
CCc1nnc2n1CCN(C(=O)c1ccc3nc(C)c(C)nc3c1)C2 | -10.9%
Cc1nn(CC(=O)N2CCCCC2Cn2cccn2)c(C)c1Cl (centres undefined) | 2.35%
Cc1ccoc1C(=O)N1C[C@H](OCC2CC2)[C@H]2OCCC[C@H]21 | 2.89%
CC(C)Cc1nc(CN(C)c2cc(C(C)C)nc3ccnn23)no1 | 3.61%
CCCSc1ccccc1NC(=O)N1CCC(N2CCSCC2)CC1 | -4.73%
CCN(CC1CCCN(CCc2cccc(OC)c2)C1)C(=O)CSC (centres undefined) | 8.76%
Cc1ccccc1CN1C[C@@H](CN(C)CCO)[C@@H](CO)C1 | -1.03%
Cc1cccn2c(CC(=O)N3CCC(Oc4ncccn4)CC3)cnc12 | 6.78%

Structure (SMILES) | cytotoxicity at 10 µM
COC[C@]1(O)CCN(c2cc(OC)ncn2)CC1(C)C | 5.66%
CC(NC(=O)COc1ccc(Cl)cc1Cl)c1nncn1C(C)C (centres undefined) | 1.67%
COCCN1CCCC2(CCN(c3nc(C)nc4c3CCC4)C2)C1=O (centres undefined) | -11.4%
Cc1ccc2[nH]c(CN(C)Cc3n[nH]c4c3CCC4)nc2c1 | 4.85%
CC(=O)NCC(=O)N1CCCC(C(=O)c2ccc(C(C)(C)C)cc2)C1 (centres undefined) | 5.78%
Nc1cc(C(=O)N2CCC3(CC2)Nc2ccccc2NC3=O)ccn1 | 6.13%
O=S(=O)(c1ccc(-c2cnco2)cc1)N1CCCC(O)(CO)CC1 (centres undefined) | 1.72%
Cc1nc(NCC(O)CN2CCCCCC2)c2c(C)nn(C)c2n1 (centres undefined) | -2.86%
CC(C)(O)CCc1cccc(C(=O)N[C@@H](CO)C(N)=O)c1 | 4.76%
CCOc1ccccc1-n1c(C2CC(=O)N(C)C2)n[nH]c1=O (centres undefined) | 2.48%
COc1cccc(-c2noc(-c3ccc(NCC4CC4)nc3)n2)c1OC | 6.65%
CC(C)N1CCCC2(CCN(C(=O)CCCn3cncn3)C2)C1=O (centres undefined) | -11.1%
CC(C)Cc1cc(NC(=O)c2cc(Cl)c[nH]2)n(C)n1 | -7.94%
O=C(Nc1cc(C(F)(F)F)c[nH]c1=O)N1CCOCC1 | -3.03%
O=C(O)c1c[nH]c2cc(NS(=O)(=O)c3cc(F)ccc3Cl)ccc12 | -1.43%
CCn1c(C(=O)N2CCN(CC[S+](C)[O-])CC2)cc2ccccc21 (centres undefined) | -3.49%
Cc1ccc(C(C)N(C)Cc2nc3c(cnn3C)c(=O)[nH]2)s1 (centres undefined) | -4.31%
CC(NC(=O)CCC(=O)c1cccs1)c1nnc2n1CCC2 (centres undefined) | -15.1%
CC(C)c1ccc(OCC(=O)NS(=O)(=O)c2cccnc2)cc1 | -5.19%
CC(C)c1noc(CCCC(=O)NC(C)c2ccccn2)n1 (centres undefined) | -4.36%
Cn1cc(C2CCCN2C(=O)COCCc2ccccc2)cn1 (centres undefined) | -2.87%
CCc1cnc(CN(C)C2CCN(CC(=O)Nc3cc(C)on3)C2)o1 (centres undefined) | 0.2%

Structure (SMILES) | cytotoxicity at 10 µM
Cc1cnn(CCNCC(O)COc2c(Cl)cccc2Cl)c1 (centres undefined) | -5.4%
Cn1ccnc1CNCC1CCCN1c1cccnn1 (centres undefined) | -11.3%
O=C(c1cnc(-c2ccccn2)s1)N1CCCC(n2cccn2)C1 (centres undefined) | -11.9%
CCn1cc(NC(=O)NCC(C)(C)N2CCc3ccccc3C2)cn1 | -5.16%
Cc1nc(CN(Cc2ccc3c(c2)OCCO3)C2CCCC2)no1 | -9.19%
COc1ccc(CNCC(C)Oc2ccccn2)cc1 (centres undefined) | -2.7%
CN(C)[C@@H]1CCN(c2ncccn2)[C@H]1Cc1cccnc1 | -3.9%
O=C(CN1CC(c2nc(-c3ccco3)no2)C1)NCc1ccc(F)cc1 | -5.07%
Cn1cnc2c1C(COCC1CC1)CN(c1ncccn1)C2 (centres undefined) | 7.22%
CCn1cc2c(n1)CN(C(=O)c1ccncc1)CC2COCC1CC1 (centres undefined) | -2.37%
NC(=O)c1ccc(CNC2CC2)cc1 | 8.57%
O=C(CC1CCCC1)N1C[C@H](OCc2ccncc2)[C@H]2OCCC[C@H]21 | 2.75%
Cc1ccc(C(=O)N2Cc3c(CN4CCCCC4)nn(C)c3C2)cc1F | -4.15%
CN1CCN(C(=O)[C@H]2C[C@@H]3CCN(c4ncc(F)cn4)C[C@@H]3O2)CC1 | -6.69%
Cc1nnc([C@@H]2CC[C@@H]3[C@@H](CCN3Cc3ccccn3)O2)o1 | 11.3%
O=C(c1ccsc1)N1CCO[C@@H]2CN(Cc3ccccn3)CC[C@@H]2C1 | -123%
Cc1cc(C(=O)N2CCC3(CC2)CC(c2cccnc2)C(=O)N3)no1 (centres undefined) | -133%
COCC1CN(C(=O)c2ccco2)Cc2cn(C)nc21 (centres undefined) | 9.08%
Cc1ccc(CN2CCc3ncnc(C4CCOC4)c3CC2)s1 (centres undefined) | -0.827%
CCc1ccc(NC(=O)N2C[C@@H]3C[C@H](C(=O)NC(C)C)[C@H](C2)O3)cc1 | -1.67%
CCn1ncc(-c2nc3c[nH]n(CC)c-3n2)c1C | 2.13%
